Laboratory results: ChEMBL document CHEMBL3393009 (J Med Chem, 2015)
Calls of active or inactive are those of the source. The rule behind the calls is not given here.

What was measured:
Canis familiaris = test: Volume of distribution at steady state in dog at 5 mg/kg, po; type: ADME, organism-based, Canis lupus familiaris; design: dose 5 mg/kg, route oral; conditions: in vivo
Mus musculus [1] = test: Inhibition of LRRK2 […] mutant […] phosphorylation in BAC-transgenic mouse at 3 to 100 mg/kg, sc measured after 90 mins post dose; type: functional; conditions: dose mg/kg 3-100; route subcutaneous
In short: (§1)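 Mice given compound subcutaneously in 10% NMP/20% SBECD vehicle: four-month-old C57BL/6J (wild type) or seven-month-old LRRK2 BAC-Tg G2019S. Tissues collected 90 min after dose. pS935, and pS1292 (custom antibody) in transgenic brain, read by Western blot of brain/kidney lysates against vehicle controls. Mean ± SEM.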

[2] = Apparent permeability from apical to basolateral side by cell based assay; type: physicochemical; conditions: not told
[3] = AUC in non-human primate at 5 mg/kg, po; type: ADME, organism-based; design: dose 5 mg/kg, route oral; conditions: monkey, plasma
Rattus norvegicus [4] = test: Toxicity in Wistar Han rat assessed as changes in urinary biomarkers at 6 to 60 mg/kg, po bid for 14 days; type: organism-based, Urine; design: dose 6-60 mg/kg, route oral; conditions: in vivo, 336 h
In short: (§2)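 Wistar Han rats (200–300 g, 8–11 weeks) dosed by oral gavage twice daily for 14 days. Vehicle: 10% propylene glycol/20% PEG400/70% methylcellulose solution. RBC parameters, electrolytes, food consumption, body weight, clinical chemistry and urinary biomarkers recorded.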

Rattus norvegicus [5] = test: fCmax in Wistar Han rat at 20 mg/kg, po bid for 14 days; type: ADME, organism-based; design: dose 20 mg/kg, route oral; conditions: in vivo, 336 h
[6] = Toxicity in Wistar Han rat at 6 to 60 mg/kg, po bid for 14 days; type: organism-based; design: dose 6-60 mg/kg, route oral; conditions: in vivo
In short: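 Exploratory 14-day study in Wistar Han rats (200–300 g, 8–11 weeks old at start). Dosing was by oral gavage twice daily in 10% propylene glycol/20% PEG400/70% 9.5% methocellulose. Unbound plasma exposure was measured on days 1 and 11. Endpoints were RBC parameters, electrolytes, food consumption, body weight, clinical chemistry, urinary renal biomarkers and kidney appearance.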

[7] = Volume of distribution at steady state in non-human primate at 5 mg/kg, po; type: ADME, organism-based; design: dose 5 mg/kg, route oral; conditions: monkey, in vivo
Rattus norvegicus [8] = test: Drug coverage index, ratio fAUC in Wistar Han rat at 20 mg/kg, po bid for 14 days to IC50 for LRRK2 […] phosphorylation in Wistar Han rat brain at 6 to 60 mg/kg, po bid for 14 days; type: ADME, organism-based; conditions: in vivo, 336 h
In short: (§3)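 Wistar Han rats (200–300 g, 8–11 weeks old) were dosed by oral gavage twice daily for 14 days. Vehicle was 10% propylene glycol/20% PEG400/70% 9.5% methocellulose.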

[9] = biological target: Tyrosine-protein kinase JAK1 (Homo sapiens, UniProt P23458); test: Inhibition of JAK1 (JH1 domain-catalytic) (unknown origin) at 1 uM
[10] = Cytotoxicity against human THLE cells by in-vitro ATP depletion assay; type: cell-based
Rattus norvegicus [11] = test: fAUC in Wistar Han rat at 60 mg/kg, po bid for 14 days; type: ADME, organism-based; design: dose 60 mg/kg, route oral; conditions: in vivo, 336 h
In short: (§4)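 Wistar Han rats dosed orally twice daily in 10% propylene glycol/20% PEG400/methylcellulose vehicle. Unbound plasma exposure measured on days 1 and 11.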

[12] = biological target: Tyrosine-protein kinase JAK2 (Homo sapiens, UniProt O60674); test: Inhibition of JAK2 (JH1 domain-catalytic) (unknown origin) at 1 uM
Rattus norvegicus [13] = test: Toxicity in Wistar Han rat assessed as changes in clinical chemistry parameters at 6 to 60 mg/kg, po bid for 14 days; type: organism-based; design: dose 6-60 mg/kg, route oral; conditions: in vivo, 336 h; in short: as §2
[14] = Tmax in rat at 5 mg/kg, po; type: ADME, organism-based; design: dose 5 mg/kg, route oral; conditions: in vivo
Rattus norvegicus [15] = test: fCmax in Wistar Han rat at 6 mg/kg, po bid for 14 days; type: ADME, organism-based; design: dose 6 mg/kg, route oral; conditions: in vivo, 336 h
Rattus norvegicus [16] = test: Toxicity in Wistar Han rat assessed as changes in RBC parameters at 6 to 60 mg/kg, po bid for 14 days; type: organism-based; design: dose 6-60 mg/kg, route oral; conditions: in vivo, 336 h; in short: as §2
Mus musculus [17] = test: Inhibition of LRRK2 […] mutant S1292 phosphorylation in BAC-transgenic mouse at 3 to 100 mg/kg, sc measured after 90 mins post dose; type: functional; conditions: dose mg/kg 3-100; route subcutaneous; in short: as §1
[18] = Drug coverage index, ratio fCmax in Wistar Han rat at 6 mg/kg, po bid for 14 days to IC50 for LRRK2 […] phosphorylation in Wistar Han rat brain at 6 to 60 mg/kg, po bid for 14 days; type: ADME, organism-based; conditions: in vivo, 336 h; in short: as §3
[19] = Cmax in non-human primate at 5 mg/kg, po; type: ADME, organism-based; design: dose 5 mg/kg, route oral; conditions: monkey, in vivo
[20] = Clearance in rat liver microsomes; type: ADME; conditions: read-out: CLH
[21] = Half life in non-human primate at 5 mg/kg, po; type: ADME, organism-based; design: dose 5 mg/kg, route oral; conditions: monkey, in vivo
Rattus norvegicus [22] = test: Toxicity in Wistar Han rat assessed as changes in electrolytes levels at 6 to 60 mg/kg, po bid for 14 days; type: organism-based; design: dose 6-60 mg/kg, route oral; conditions: in vivo, 336 h; in short: as §2
[23] = Oral bioavailability in non-human primate at 5 mg/kg; type: ADME, organism-based; conditions: monkey, in vivo
[24] = AUC in rat at 5 mg/kg, po; type: ADME, organism-based; design: dose 5 mg/kg, route oral; conditions: plasma
[25] = biological target: T1, Leucine-rich repeat serine/threonine-protein kinase 2 (Homo sapiens, UniProt Q5S007); test: Inhibition of LRRK2 in human PBMCs by ActivX KiNativ method
[26] = biological target: T1, Leucine-rich repeat serine/threonine-protein kinase 2; test: Inhibition of full length LRRK2 (unknown origin) expressed in HEK293 cells assessed as reduction in S935 phosphorylation incubated for 90 mins by ELISA method; type: cell-based
[27] = AUC in dog at 5 mg/kg, po; type: ADME, organism-based, Canis lupus familiaris; design: dose 5 mg/kg, route oral; conditions: plasma
[28] = Cmax in rat at 5 mg/kg, po; type: ADME, organism-based; design: dose 5 mg/kg, route oral; conditions: in vivo
[29] = Oral bioavailability in dog at 5 mg/kg; type: ADME, organism-based, Canis lupus familiaris; conditions: in vivo
Mus musculus [30] = test: Inhibition of wild type LRRK2 […] phosphorylation in BAC-transgenic C57BL/6J mouse kidney at 3 to 100 mg/kg, sc measured after 90 mins post dose; type: functional; conditions: dose mg/kg 3-100; route subcutaneous; in short: as §1
Rattus norvegicus [31] = test: Toxicity in Wistar Han rat assessed as changes in food consumption at 6 to 60 mg/kg, po bid for 14 days; type: organism-based; design: dose 6-60 mg/kg, route oral; conditions: in vivo, 336 h; in short: as §2
Rattus norvegicus [32] = test: fAUC in Wistar Han rat at 6 mg/kg, po bid for 14 days; type: ADME, organism-based; design: dose 6 mg/kg, route oral; conditions: in vivo, 336 h; in short: as §4
Rattus norvegicus [33] = test: Toxicity in Wistar Han rat assessed as changes in body weight at 6 to 60 mg/kg, po bid for 14 days; type: organism-based; design: dose 6-60 mg/kg, route oral; conditions: in vivo, 336 h; in short: as §2
Mus musculus [34] = test: Inhibition of wild type LRRK2 […] phosphorylation in BAC-transgenic C57BL/6J mouse brain at 3 to 100 mg/kg, sc measured after 90 mins post dose; type: functional; conditions: dose mg/kg 3-100; route subcutaneous; in short: as §1
Rattus norvegicus [35] = test: fAUC in Wistar Han rat at 20 mg/kg, po bid for 14 days; type: ADME, organism-based; design: dose 20 mg/kg, route oral; conditions: in vivo, 336 h; in short: as §4
[36] = Oral bioavailability in rat at 5 mg/kg; type: ADME, organism-based; conditions: in vivo
Rattus norvegicus [37] = test: Toxicity in Wistar Han rat assessed as changes in lung parameters at 6 to 60 mg/kg, po bid for 14 days by H and E staining method; type: organism-based; design: dose 6-60 mg/kg, route oral; conditions: in vivo, 336 h

T1 sequence (Q5S007 whole entry): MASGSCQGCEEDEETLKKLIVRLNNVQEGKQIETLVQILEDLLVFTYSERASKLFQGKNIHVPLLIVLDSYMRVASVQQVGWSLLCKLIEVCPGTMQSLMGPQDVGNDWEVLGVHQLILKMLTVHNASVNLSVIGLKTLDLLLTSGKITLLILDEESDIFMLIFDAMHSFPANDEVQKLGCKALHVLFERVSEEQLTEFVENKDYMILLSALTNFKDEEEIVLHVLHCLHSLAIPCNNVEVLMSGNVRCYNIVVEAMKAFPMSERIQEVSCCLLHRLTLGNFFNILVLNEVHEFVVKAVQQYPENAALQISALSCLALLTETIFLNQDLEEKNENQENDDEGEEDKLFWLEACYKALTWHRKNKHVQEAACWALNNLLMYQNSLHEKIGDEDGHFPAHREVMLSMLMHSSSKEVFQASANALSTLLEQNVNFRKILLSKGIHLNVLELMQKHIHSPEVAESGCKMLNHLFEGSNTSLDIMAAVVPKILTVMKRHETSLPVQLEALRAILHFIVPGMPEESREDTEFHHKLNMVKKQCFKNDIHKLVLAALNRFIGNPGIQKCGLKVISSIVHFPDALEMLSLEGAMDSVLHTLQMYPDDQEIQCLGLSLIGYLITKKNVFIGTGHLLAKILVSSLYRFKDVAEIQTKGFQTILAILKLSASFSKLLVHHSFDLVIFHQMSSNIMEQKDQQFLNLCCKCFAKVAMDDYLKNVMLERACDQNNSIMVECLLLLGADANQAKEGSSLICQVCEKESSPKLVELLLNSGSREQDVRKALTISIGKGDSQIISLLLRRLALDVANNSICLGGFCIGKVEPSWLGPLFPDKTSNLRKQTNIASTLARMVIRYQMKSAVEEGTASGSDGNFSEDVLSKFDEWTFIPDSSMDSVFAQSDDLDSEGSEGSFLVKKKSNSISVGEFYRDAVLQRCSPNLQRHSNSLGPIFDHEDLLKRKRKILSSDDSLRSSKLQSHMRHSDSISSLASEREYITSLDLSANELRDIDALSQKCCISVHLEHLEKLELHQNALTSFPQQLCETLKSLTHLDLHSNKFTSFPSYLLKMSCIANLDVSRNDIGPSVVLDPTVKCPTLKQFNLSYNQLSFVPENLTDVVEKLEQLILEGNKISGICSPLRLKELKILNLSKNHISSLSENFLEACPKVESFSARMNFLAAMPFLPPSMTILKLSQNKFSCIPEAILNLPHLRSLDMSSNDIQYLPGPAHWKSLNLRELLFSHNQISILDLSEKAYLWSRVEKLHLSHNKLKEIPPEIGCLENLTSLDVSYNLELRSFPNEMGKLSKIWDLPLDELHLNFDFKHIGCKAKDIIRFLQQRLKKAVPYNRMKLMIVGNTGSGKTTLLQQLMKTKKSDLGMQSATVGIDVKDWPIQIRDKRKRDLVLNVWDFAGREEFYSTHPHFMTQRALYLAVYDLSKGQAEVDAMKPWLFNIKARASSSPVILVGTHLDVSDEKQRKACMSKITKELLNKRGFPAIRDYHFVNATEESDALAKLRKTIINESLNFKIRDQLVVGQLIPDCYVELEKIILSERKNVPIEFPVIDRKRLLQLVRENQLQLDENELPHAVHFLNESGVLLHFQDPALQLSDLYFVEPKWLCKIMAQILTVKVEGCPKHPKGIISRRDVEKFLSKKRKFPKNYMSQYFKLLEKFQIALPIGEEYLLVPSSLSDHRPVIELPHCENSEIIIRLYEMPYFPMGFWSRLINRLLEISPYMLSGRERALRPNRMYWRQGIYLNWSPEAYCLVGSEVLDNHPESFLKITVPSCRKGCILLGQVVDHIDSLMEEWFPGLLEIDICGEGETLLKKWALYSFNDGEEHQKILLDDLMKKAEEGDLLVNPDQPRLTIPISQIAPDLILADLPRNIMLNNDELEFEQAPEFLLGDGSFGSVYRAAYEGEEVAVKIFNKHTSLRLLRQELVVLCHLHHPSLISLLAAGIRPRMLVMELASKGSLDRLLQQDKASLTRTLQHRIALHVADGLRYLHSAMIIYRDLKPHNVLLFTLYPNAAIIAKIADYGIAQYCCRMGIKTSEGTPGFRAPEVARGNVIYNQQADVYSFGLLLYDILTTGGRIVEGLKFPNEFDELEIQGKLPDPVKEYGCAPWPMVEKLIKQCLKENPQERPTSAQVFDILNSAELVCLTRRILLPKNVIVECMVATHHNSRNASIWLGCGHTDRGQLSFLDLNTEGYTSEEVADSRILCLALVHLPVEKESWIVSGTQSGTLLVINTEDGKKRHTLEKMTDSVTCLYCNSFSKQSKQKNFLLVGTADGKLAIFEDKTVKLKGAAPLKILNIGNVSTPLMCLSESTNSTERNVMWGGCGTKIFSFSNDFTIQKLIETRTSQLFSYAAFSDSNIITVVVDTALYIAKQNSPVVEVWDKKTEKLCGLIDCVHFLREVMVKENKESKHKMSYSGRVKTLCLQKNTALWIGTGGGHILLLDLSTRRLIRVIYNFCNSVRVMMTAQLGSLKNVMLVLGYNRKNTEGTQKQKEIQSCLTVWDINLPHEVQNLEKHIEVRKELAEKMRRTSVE
Chain of Tyrosine-protein kinase JAK1 (P23458 whole entry, the tested form may be a part): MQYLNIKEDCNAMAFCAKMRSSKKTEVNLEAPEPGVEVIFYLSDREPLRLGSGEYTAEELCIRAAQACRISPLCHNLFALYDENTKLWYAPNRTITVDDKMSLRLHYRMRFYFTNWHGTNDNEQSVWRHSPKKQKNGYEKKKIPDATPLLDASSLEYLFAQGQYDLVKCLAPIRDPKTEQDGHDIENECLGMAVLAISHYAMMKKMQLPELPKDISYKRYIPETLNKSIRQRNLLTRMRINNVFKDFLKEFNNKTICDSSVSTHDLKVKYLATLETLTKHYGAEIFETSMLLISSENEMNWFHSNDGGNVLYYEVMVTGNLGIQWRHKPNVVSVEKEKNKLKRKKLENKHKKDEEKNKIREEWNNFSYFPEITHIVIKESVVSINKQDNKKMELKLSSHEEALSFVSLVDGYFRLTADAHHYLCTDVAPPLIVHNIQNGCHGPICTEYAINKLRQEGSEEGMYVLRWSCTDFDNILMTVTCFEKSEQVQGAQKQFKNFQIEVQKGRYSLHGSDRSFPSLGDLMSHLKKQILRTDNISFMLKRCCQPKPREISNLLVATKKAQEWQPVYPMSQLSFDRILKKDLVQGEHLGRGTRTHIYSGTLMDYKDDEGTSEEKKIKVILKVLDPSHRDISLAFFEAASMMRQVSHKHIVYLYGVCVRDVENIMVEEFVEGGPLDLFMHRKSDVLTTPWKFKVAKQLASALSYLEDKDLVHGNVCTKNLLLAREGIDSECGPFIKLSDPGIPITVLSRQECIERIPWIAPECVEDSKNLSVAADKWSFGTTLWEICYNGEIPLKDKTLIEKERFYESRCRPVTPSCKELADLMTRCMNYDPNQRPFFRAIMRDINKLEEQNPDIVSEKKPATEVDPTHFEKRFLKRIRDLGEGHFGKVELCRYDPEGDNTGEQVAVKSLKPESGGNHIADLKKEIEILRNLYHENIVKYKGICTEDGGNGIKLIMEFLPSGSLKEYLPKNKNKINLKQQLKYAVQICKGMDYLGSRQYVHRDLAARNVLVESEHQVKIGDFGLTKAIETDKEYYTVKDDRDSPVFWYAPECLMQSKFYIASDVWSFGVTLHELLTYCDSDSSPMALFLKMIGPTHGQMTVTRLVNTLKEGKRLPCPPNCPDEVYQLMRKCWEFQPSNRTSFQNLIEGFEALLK
Chain of Tyrosine-protein kinase JAK2 (O60674 whole entry, the tested form may be a part): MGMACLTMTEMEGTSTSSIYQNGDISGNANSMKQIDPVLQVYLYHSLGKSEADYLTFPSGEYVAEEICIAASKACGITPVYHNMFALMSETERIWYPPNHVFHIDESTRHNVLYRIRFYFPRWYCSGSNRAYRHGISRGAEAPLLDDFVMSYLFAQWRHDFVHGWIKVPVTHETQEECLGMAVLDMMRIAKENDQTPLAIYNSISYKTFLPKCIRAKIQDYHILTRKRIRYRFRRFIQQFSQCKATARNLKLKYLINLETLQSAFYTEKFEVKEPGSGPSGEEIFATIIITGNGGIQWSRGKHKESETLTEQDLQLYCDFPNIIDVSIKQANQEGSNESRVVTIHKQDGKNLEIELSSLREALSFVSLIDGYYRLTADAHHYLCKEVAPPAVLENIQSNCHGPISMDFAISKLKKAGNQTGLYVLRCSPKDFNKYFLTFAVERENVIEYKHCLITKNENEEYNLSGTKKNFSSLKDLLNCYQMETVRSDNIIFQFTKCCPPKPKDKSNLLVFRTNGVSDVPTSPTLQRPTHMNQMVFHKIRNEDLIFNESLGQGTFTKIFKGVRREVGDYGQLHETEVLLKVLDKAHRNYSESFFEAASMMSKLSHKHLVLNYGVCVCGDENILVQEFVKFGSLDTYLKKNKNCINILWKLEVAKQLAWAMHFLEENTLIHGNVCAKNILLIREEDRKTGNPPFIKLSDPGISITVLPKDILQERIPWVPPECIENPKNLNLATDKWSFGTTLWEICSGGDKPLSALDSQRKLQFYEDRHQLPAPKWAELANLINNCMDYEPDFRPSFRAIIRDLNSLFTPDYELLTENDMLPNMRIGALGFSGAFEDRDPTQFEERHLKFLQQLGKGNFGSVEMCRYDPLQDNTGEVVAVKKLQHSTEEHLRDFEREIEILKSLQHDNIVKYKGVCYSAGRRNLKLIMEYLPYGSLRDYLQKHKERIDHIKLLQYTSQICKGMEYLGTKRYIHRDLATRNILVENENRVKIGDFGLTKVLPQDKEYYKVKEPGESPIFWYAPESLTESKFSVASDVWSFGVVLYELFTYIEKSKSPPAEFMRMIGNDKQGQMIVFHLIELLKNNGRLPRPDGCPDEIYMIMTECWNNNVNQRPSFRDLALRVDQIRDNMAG

N#Cc1cccc(-c2c[nH]c3ncnc(N4CCOCC4)c23)c1
Vdss (Canis familiaris): 0.92 L/kg | fIC50 (Mus musculus [1]): 103 nM | Papp A→B [2]: 27 ×10⁻⁶ cm/s | AUC [3]: 78 ng·h/mL | Activity (Rattus norvegicus [4]): Non-toxic | fCmax (Rattus norvegicus [5]): 380 nM | MTD at 336 h [6]: > 60 mg/kg/day | Vdss [7]: 1.06 L/kg | Ratio (Rattus norvegicus [8]): 12 | inhibition [9]: inactive | IC50 [10]: > 223000 nM | fAUC (Rattus norvegicus [11]): 11.17 µM·h | inhibition [12]: inactive | Activity (Rattus norvegicus [13]): Non-toxic | Tmax [14]: 0.5 h | fCmax (Rattus norvegicus [15]): 86 nM | Activity (Rattus norvegicus [16]): Non-toxic | fIC50 (Mus musculus [17]): 21 nM | Ratio [18]: 6 | Cmax [19]: 25 ng/mL | CLint scaled [20]: 131 mL/min/kg | half-life [21]: 2.27 h | Activity (Rattus norvegicus [22]): Non-toxic | bioavailability [23]: 3.5% | AUC [24]: 629 ng·h/mL | IC50 [25]: 15 nM | IC50 [26]: 25 nM | AUC [27]: 10 ng·h/mL | Cmax [28]: 181 ng/mL | bioavailability [29]: 0.6% | fIC50 (Mus musculus [30]): 11 nM | Activity (Rattus norvegicus [31]): Non-toxic | fAUC (Rattus norvegicus [32]): 0.843 µM·h | Activity (Rattus norvegicus [33]): Non-toxic | fIC50 (Mus musculus [34]): 8 nM | fAUC (Rattus norvegicus [35]): 4.14 µM·h | bioavailability [36]: 41% | Activity (Rattus norvegicus [37]): Non-toxic
